KCC2 mod: modulates chloride dependent transport by human KCC2; 190,000 tested, 2.2% active; AID 1456; B-score of Tl+ flux slope (higher = more flux/activation; lower = inhibition) at 10 µM; KCC2 cells, thallium flux FluoZin-2 fluorescence; Q9H2X9;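 active means thallium flux slope and its plate-corrected score both differing from the plate sample mean at a set confidence after two filtering rounds, in either direction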;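 further: slope of fluorescence scaled to starting intensity during 10 to 20 s after thallium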
KCNQ1 block: inhibitors of human KCNQ1 potassium channel; B-score at 10 µM; 310,000 tested, 1.3% active; CHO-K1 KCNQ1, FluxOR thallium flux fluorescence; active compounds read high; P51787; AID 2642;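 active means compounds whose thallium flux B-score, printed positive for inhibition, exceeds three library SD while starting fluorescence stays within three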;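 further: channel opened by potassium depolarization with thallium stimulus after 20 min compound exposure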
Target sequence (P51787 whole entry, looked up): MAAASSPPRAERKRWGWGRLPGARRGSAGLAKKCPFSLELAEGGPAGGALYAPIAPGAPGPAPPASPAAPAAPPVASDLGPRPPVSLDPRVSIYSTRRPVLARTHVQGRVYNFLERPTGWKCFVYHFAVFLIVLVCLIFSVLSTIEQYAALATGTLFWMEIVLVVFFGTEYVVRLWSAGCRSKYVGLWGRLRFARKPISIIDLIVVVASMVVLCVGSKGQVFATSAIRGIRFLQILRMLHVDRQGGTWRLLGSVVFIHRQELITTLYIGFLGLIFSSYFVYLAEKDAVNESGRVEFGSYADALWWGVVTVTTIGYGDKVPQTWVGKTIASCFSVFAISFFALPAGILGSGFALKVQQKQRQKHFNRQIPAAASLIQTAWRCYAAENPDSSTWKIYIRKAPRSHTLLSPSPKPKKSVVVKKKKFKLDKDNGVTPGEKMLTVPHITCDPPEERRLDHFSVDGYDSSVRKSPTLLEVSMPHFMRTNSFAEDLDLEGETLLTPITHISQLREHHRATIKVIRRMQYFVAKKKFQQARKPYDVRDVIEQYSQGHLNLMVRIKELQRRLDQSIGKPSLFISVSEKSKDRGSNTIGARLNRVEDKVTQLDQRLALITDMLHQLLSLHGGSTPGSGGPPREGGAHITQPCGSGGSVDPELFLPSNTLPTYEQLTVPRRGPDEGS
hERG protect: hERG (human) protection from proarrhythmic block; 310,000 tested, 0.51% active; AID 1511; CHO-hERG, FluxOR thallium flux, dofetilide IC70 present; activation (rescue from dofetilide block), less the hit threshold, % at 10 µM;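 active means activation above the mean of controls blocked by dofetilide plus 5 SD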;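 further: thallium influx through hERG after potassium depolarization seen as dye fluorescence rise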
KCNK3 inh: human KCNK3 channel inhibition, primary screen. CHO-KCNK3 thallium flux, FluxOR fluorescence; active compounds read low. B-score at 10 µM. 340,000 tested, 0.84% active. AID 602410;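 active means B-score under library mean minus 4 SD, starting fluorescence ratio at most library mean plus 5 SD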;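 further: more negative B-score means stronger inhibition of thallium flux through KCNK3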
KCNK9 inh: inhibitors of human KCNK9 two-pore domain potassium channel; 310,000 tested, 1.2% active; Q9NPC2; HEK293 KCNK9, FluxOR thallium flux fluorescence; active compounds read low; AID 488922; B-score at 10 µM;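 active means ratio B-score over 3 SD below the library mean, with starting fluorescence within 5 SD of its mean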;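 further: negative B-score means less thallium flux so channel inhibition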
KCNQ1 act: potentiators or activators of human KCNQ1 potassium channel; P51787; CHO-K1 KCNQ1, thallium flux FluxOR fluorescence; active compounds read high; B-score at 10 µM; 310,000 tested, 0.35% active; AID 2648;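 active means fluorescence ratio B-score, a plate-corrected score, at least three library SD, with initial intensity B-score within 5 SD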
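Doses: Single concentration per compound, DMSO matched to controls | Test system: KCNQ1-transfected CHO-K1 cells | Timing: 90 min dye loading and 20 min compound exposure, both at room temperature | Measured by: Kinetic FluxOR thallium fluorescence, 10-s 1-Hz baseline, 110-s post-stimulus read | Medium: Assay buffer with matched DMSO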
KCC2 secondary: confirmation of human KCC2 transport modulators; shares compounds with KCC2 mod; HEK293-KCC2, thallium flux, FluoZin2 fluorescence; active compounds read high; normalised thallium flux (F/F0 slope) at 10 µM; 3,700 tested, 15% active;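 active means thallium flux slope above the same plate's solvent-only control mean plus 3 SD; inconclusive means the two replicate wells disagree; inactive means no significant difference from solvent-only control wells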
KCC2 bumet counter: thallium flux persisting under bumetanide in KCC2 cells, counter-screen secondary assay | shares compounds with KCC2 mod | HEK293-KCC2 + bumetanide/ouabain, thallium flux FluoZin2; active compounds read high | normalized thallium flux at 10 µM | 3,700 tested, 49% active | AID 1714;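 active means thallium entry rate above the same plate's blocked-transporter control wells by more than 3 SD; inconclusive means the two repeat wells disagree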;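 further: raw slope of fluorescence over initial fluorescence between 10 and 20 s after thallium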
KCC2 secondary2: confirmation of human KCC2 transport modulators | shares compounds with KCC2 mod | HEK293-KCC2, thallium flux FluoZin2 fluorescence; actives lie on both sides; F/F0 rise rate, 10–20 s post-thallium | normalized thallium flux at 10 µM | 3,700 tested, 23% active | AID 1715;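 active means thallium flux slope more than 3 SD above or below the plate's solvent-only control mean, mostly below; inconclusive means the two repeat wells disagreed; inactive means no significant shift from solvent-only controls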;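 further: raw slope with 0.1% DMSO as baseline and bumetanide as block control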
HEK counter1: acts in parental HEK cells, KCC2 counter-screen; shares compounds with KCC2 mod; 3,700 tested, 46% active; HEK293 parental cells, thallium flux FluoZin2, ouabain; baseline-ratio fluorescence slope, 10–20 s after thallium; thallium flux rate (normalised fluorescence) at 10 µM;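 active means thallium flux rate significantly above the same plate's solvent-only control wells, beyond their mean plus 3 SD; inconclusive means the two replicate wells gave conflicting results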
KCC2 ouabain: confirmation of human KCC2 modulators with ouabain; HEK293-KCC2, thallium flux FluoZin2 fluorescence; bidirectional: low = inhibitor, high = activator; raw Tl+ flux slope (below DMSO = inhibition, above = activation) at 10 µM; shares compounds with KCC2 mod; 3,700 tested, 48% active;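 active means thallium flux slope beyond 3 SD from same-plate DMSO control mean in most replicates, usually higher, sometimes lower; inconclusive means repeat tests gave conflicting results; inactive means no significant difference from controls in most replicates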;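 further: slope of initial-normalized fluorescence between seconds 10 and 20 after thallium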
HEK counter2: parental HEK flux effect, counter-screen 2; shares compounds with KCC2 mod; HEK293 parental, thallium flux FluoZin-2 fluorescence slope; thallium flux slope at 10 µM; 3,700 tested, 33% active; AID 1718;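 active means thallium flux slope above the same plate's solvent-control mean plus 3 SD in both duplicate wells; inconclusive means duplicate wells that disagreed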;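 further: run without ouabain in cells lacking the KCC2 cotransporter; slope of fluorescence scaled to its starting value between 10 and 20 s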
Numbers without * were called inactive; i = inactive; ? = inconclusive; · = no result shown. Sampled rows, rich in hits. Any-hit rate of the full collection: about 4.1%.

SMILES	KCC2 mod	KCNQ1 block	hERG protect	KCNK3 inh	KCNK9 inh	KCNQ1 act	KCC2 secondary	KCC2 bumet counter	KCC2 secondary2	HEK counter1	KCC2 ouabain	HEK counter2
CCCCC(=O)Nc1nn(CCC)c2nc3ccccc3cc12	-3.8*	i	-3	i	i	i	0.0094	0.0067	0.029	0.0073	0.043	0.01
c1csc(CCCN2CCCCC2)c1	·	·	·	i	·	·	·	·	·	·	·	·
CC1OC(CC(=O)O)CC2=C1C(=O)c1c(O)cccc1C2=O (stereo not drawn)	·	·	·	i	·	·	·	·	·	·	·	·
COc1ccc(/C=C/C(=O)OCC(=O)NCc2ccco2)cc1OC	0.031	i	-8	i	i	i	·	·	·	·	·	·
CC(=O)c1cccc(NC(=O)C2C(c3ccccc3)C2(Cl)Cl)c1 (stereo not drawn)	-1.3	i	-10	i	i	i	·	·	·	·	·	·
COc1ccc(C(=O)Nc2cccc(NC(=O)c3cccs3)c2)cc1	·	i	-8	i	i	i	·	·	·	·	·	·
COc1ccccc1Nc1cc(C(=O)N2CCc3ccccc3C2)c2ccccc2n1	-1.4	i	-16	·	i	i	·	·	·	·	·	·
COc1ccc(S(=O)(=O)Nc2ccccc2C(=O)NCc2ccco2)cc1Br	-4.1*	i	-7	i	i	i	?	0.0038	0.023*	0.0049*	0.012*	0.0083*
CCn1nc(NC(=O)c2ccccn2)c2cc3cc(C)ccc3nc21	7.3*	i	-11	i	i	i	0.0056	0.0036	0.026	0.0073	0.018	?
Cc1ccc(CCNC(=O)C2CCC(CNc3c(N4CCCC4)c(=O)c3=O)CC2)cc1 (stereo not drawn)	·	i	-15	i	i	i	0.0079	?	0.034	?	0.019	0.011
O=C(N/N=C/c1ccccn1)c1cc(-c2ccccc2)nc2ccccc12	12*	i	-6	i	i	i	0.0086	0.023*	0.03	0.01*	?	0.0096
O=C(NNC(=S)Nc1ccc(Cl)cc1)c1ccccc1OC(F)F	5.2*	8*	-11	i	i	i	0.0071	0.023*	0.033	0.02*	0.029*	0.013*
COc1ccccc1-c1nnc(SCC(=O)Nc2nc(-c3ccccc3)cs2)n1C	-4*	i	6.1*	i	i	i	?	0.0066	0.032	0.0035	0.015*	0.011
COc1ccc(OCc2n[nH]c(=S)n2-c2ccc(C)cc2)cc1	-0.24	i	-13	i	i	i	·	·	·	·	·	·
Cn1c(=O)[nH]c(=O)c2c1nc(NCCCO)n2CCOc1ccccc1	-1.2	i	4	i	i	i	·	·	·	·	·	·
CCCCC(CCC(=O)O)(C(=O)OCC)c1csc(Nc2ccc(C)cc2)n1 (stereo not drawn)	-4.1*	i	-10	i	i	i	0.0052	0.004	0.025*	0.0056*	0.013*	?
N#CC1=C(N)Oc2cc(O)c(Cl)cc2C1c1cccnc1 (stereo not drawn)	·	i	-25	i	i	i	·	·	·	·	·	·
Cc1[nH]n(-c2ccc([N+](=O)[O-])cc2)c(=O)c1C=NCC1CCCO1 (stereo not drawn)	-1.4	i	-1	i	i	i	·	·	·	·	·	·
Cc1ccccc1C(=O)NC(=S)Nc1ccccc1[N+](=O)[O-]	14*	i	-3	i	i	i	0.0073	0.013*	0.028	0.011*	0.021	0.011
Cc1ccc(/C=N/n2c(-c3ccc(Cl)cc3)n[nH]c2=S)s1	10*	i	-5	i	i	i	0.0081	0.012*	0.031	0.016*	?	0.015*
O=C(NNc1nc(-c2ccccc2)cs1)c1ccccc1	-5.9*	i	-12	i	i	i	0.011	?	0.025*	0.008	0.014*	0.011
Cc1ccc2oc(-c3ccc(C)c(NC(=S)NC(=O)c4cccs4)c3)nc2c1	4.6*	i	-9	i	i	i	0.011	0.012*	0.034	?	?	0.011
O=C(OCn1ncc(Cl)c(Cl)c1=O)c1ccc(F)cc1	-4.1*	i	-25	·	i	i	0.0069	?	0.026*	0.0076	?	0.011
COCCCNC(=S)N/N=C/c1cccc(OC)c1O	0.33	i	-11	i	i	i	·	·	·	·	·	·
O=C(COc1ccc(Cl)cc1)NC1=NN(c2ccccc2)C(=O)C1	-0.33	i	-4	i	i	i	·	·	·	·	·	·
SMILES	KCC2 mod	KCNQ1 block	hERG protect	KCNK3 inh	KCNK9 inh	KCNQ1 act	KCC2 secondary	KCC2 bumet counter	KCC2 secondary2	HEK counter1	KCC2 ouabain	HEK counter2
Cc1cccc(C)c1OCC(=O)NCc1ccccc1	·	i	-2	i	i	i	·	·	·	·	·	·
COC(=O)C1=NN(C(=O)c2ccc(Br)cc2)C(O)(C(C)(C)C)C1 (stereo not drawn)	66*	·	·	i	·	·	0.049*	0.14*	0.046*	?	0.1*	0.021*
COC(=O)c1ccccc1NC(=S)NC(=O)c1ccccc1C	4.7*	i	-8	i	i	i	0.01	0.04*	0.03	0.013*	?	?
Oc1[nH]c2ccc(Br)cc2c1N=NC(=S)Nc1ccc(F)cc1	25*	i	-13	i	i	i	0.0062	0.033*	?	0.015*	0.031*	0.018*
O=C(NNc1nc2c(F)cccc2s1)c1cc(=O)c2ccccc2o1	-1.3	i	4	i	i	i	·	·	·	·	·	·
Cc1ccc(-n2nc(C(=O)O)cc2-c2ccc(Cl)cc2)cc1	-3.7*	i	-4	i	i	i	0.0093	0.0066	0.036	0.0039	0.017*	0.011

Bioassay records (PubChem BioAssay)
